From ChEMBL document CHEMBL4184236, “Design, synthesis and biological evaluation of matrine derivatives as potential anticancer agents” (Bioorg Med Chem Lett, 2018)

Experiments:
Assay type in all cases: functional, cell-based
[1] = test system: A549; experiment: Anticancer activity against human A549 cells assessed as reduction in cell viability incubated for 48 hrs MTT assay; settings: A549, 48 h
Method in brief: (§1)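 MTT assay on human hepatocarcinoma SMMC-7721, lung carcinoma A549 and nasopharyngeal carcinoma CNE2 cells, with matrine as comparator and cisplatin as positive control. IC50 is the concentration that lowers optical density of treated cells by 50% versus untreated cells, given as the mean ± SD of three experiments.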

[2] = test system: CNE-2; experiment: Anticancer activity against human CNE2 cells assessed as reduction in cell viability incubated for 48 hrs MTT assay; settings: CNE-2, 48 h; method in brief: as §1
[3] = test system: SMMC-7721; experiment: Anticancer activity against human SMMC7721 cells assessed as reduction in cell viability incubated for 48 hrs MTT assay; settings: SMMC-7721, 48 h; method in brief: as §1

| Compound | IC50 [1] [µM] | IC50 [3] [µM] | IC50 [2] [µM] |
| --- | --- | --- | --- |
| O=C1/C(=C/c2ccc3c(ccn3Cc3cccc(Cl)c3)c2)CC[C@@H]2[C@H]3CCCN4CCC[C@@H](CN12)[C@@H]34 | 29.9 | 25.8 | 14.6 |
| CC(C)(C)c1ccc(Cn2ccc3cc(/C=C4\CC[C@@H]5[C@H]6CCCN7CCC[C@@H](CN5C4=O)[C@@H]67)ccc32)cc1 | 10.9 | 10.7 | 8.99 |
| COc1cccc(Cn2cccc2/C=C2\CC[C@@H]3[C@H]4CCCN5CCC[C@@H](CN3C2=O)[C@@H]45)c1 | 29.8 | 13.4 | 7.05 |
| O=C1/C(=C/c2cn(Cc3ccc(OC(F)(F)F)cc3)c3ccccc23)CC[C@@H]2[C@H]3CCCN4CCC[C@@H](CN12)[C@@H]34 | 7.03 | 6.82 | 6.64 |
| O=C1/C(=C/c2cccn2Cc2ccccc2)CC[C@@H]2[C@H]3CCCN4CCC[C@@H](CN12)[C@@H]34 | 42.9 | 38.4 | 45.7 |
| Cc1ccc(Cn2cc(/C=C3\CC[C@@H]4[C@H]5CCCN6CCC[C@@H](CN4C3=O)[C@@H]56)c3ccccc32)cc1 | 9.84 | 9.12 | 8.91 |
| COc1ccc2c(/C=C3\CC[C@@H]4[C@H]5CCCN6CCC[C@@H](CN4C3=O)[C@@H]56)cn(Cc3ccc4ccccc4c3)c2c1 | 13.2 | 9.06 | 5.42 |
| O=C1/C(=C/c2cccn2Cc2ccc(Cl)cc2)CC[C@@H]2[C@H]3CCCN4CCC[C@@H](CN12)[C@@H]34 | 21.6 | 21.6 | 15.2 |
| O=C1/C(=C/c2cn(Cc3cccc(Cl)c3)c3ccc(Br)cc23)CC[C@@H]2[C@H]3CCCN4CCC[C@@H](CN12)[C@@H]34 | 16.8 | 9.81 | 8.5 |
| O=C1/C(=C/c2cccn2Cc2cccc(Cl)c2)CC[C@@H]2[C@H]3CCCN4CCC[C@@H](CN12)[C@@H]34 | 22.3 | 20.9 | 16.3 |
| COc1ccc(Br)c(Cn2cccc2/C=C2\CC[C@@H]3[C@H]4CCCN5CCC[C@@H](CN3C2=O)[C@@H]45)c1 | 14.5 | 12.2 | 11.6 |

Second part, led by results:

| IC50 [1] [µM] | IC50 [3] [µM] | Compound | IC50 [2] [µM] |
| --- | --- | --- | --- |
| 8.53 | 5.65 | O=C1/C(=C/c2cn(Cc3ccc4ccccc4c3)c3ccccc23)CC[C@@H]2[C@H]3CCCN4CCC[C@@H](CN12)[C@@H]34 | 4.56 |
| 26.2 | 26 | O=C1/C(=C/c2cccn2Cc2ccccc2Cl)CC[C@@H]2[C@H]3CCCN4CCC[C@@H](CN12)[C@@H]34 | 26.3 |
| 5.04 | 3.26 | Cc1ccc2c(c1)c(/C=C1\CC[C@@H]3[C@H]4CCCN5CCC[C@@H](CN3C1=O)[C@@H]45)cn2Cc1ccc2ccccc2c1 | 3.53 |
| 9.68 | 9.55 | CC(C)(C)c1ccc(Cn2cc(/C=C3\CC[C@@H]4[C@H]5CCCN6CCC[C@@H](CN4C3=O)[C@@H]56)c3ccccc32)cc1 | 7.73 |
| 12 | 15.1 | O=C1/C(=C/c2cccn2Cc2ccccc2Br)CC[C@@H]2[C@H]3CCCN4CCC[C@@H](CN12)[C@@H]34 | 17.3 |
| > 100 | > 100 | Cn1cccc1/C=C1\CC[C@@H]2[C@H]3CCCN4CCC[C@@H](CN2C1=O)[C@@H]34 | > 100 |
| 18.9 | 13.3 | COc1cc(Cn2cccc2/C=C2\CC[C@@H]3[C@H]4CCCN5CCC[C@@H](CN3C2=O)[C@@H]45)cc(OC)c1OC | 7.83 |
| 7.07 | 6.83 | O=C1/C(=C/c2cccc3c2ccn3Cc2cccc(Cl)c2)CC[C@@H]2[C@H]3CCCN4CCC[C@@H](CN12)[C@@H]34 | 6.64 |
